Where only a bound is given, the exact number is not on record here.

Data set [1] can be described thus: Inhibitory activity against metabotropic glutamate receptor 5 (mGluR5). In a few lines:
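Functional FLIPR assay in CHO cells transfected with mGlu5 receptor.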

The target in data set [2] is Metabotropic glutamate receptor 5 (Homo sapiens) (UniProt P41594). The data set is described as follows: Percent inhibition against metabotropic glutamate receptor 5 (mGluR5) at 10 uM.
Data set [3] is described as follows: Half life was determined; 1-2h. The data set is classed as ADME.

Sequence of Metabotropic glutamate receptor 5 (Homo sapiens) (P41594 21-1212 limits assumed): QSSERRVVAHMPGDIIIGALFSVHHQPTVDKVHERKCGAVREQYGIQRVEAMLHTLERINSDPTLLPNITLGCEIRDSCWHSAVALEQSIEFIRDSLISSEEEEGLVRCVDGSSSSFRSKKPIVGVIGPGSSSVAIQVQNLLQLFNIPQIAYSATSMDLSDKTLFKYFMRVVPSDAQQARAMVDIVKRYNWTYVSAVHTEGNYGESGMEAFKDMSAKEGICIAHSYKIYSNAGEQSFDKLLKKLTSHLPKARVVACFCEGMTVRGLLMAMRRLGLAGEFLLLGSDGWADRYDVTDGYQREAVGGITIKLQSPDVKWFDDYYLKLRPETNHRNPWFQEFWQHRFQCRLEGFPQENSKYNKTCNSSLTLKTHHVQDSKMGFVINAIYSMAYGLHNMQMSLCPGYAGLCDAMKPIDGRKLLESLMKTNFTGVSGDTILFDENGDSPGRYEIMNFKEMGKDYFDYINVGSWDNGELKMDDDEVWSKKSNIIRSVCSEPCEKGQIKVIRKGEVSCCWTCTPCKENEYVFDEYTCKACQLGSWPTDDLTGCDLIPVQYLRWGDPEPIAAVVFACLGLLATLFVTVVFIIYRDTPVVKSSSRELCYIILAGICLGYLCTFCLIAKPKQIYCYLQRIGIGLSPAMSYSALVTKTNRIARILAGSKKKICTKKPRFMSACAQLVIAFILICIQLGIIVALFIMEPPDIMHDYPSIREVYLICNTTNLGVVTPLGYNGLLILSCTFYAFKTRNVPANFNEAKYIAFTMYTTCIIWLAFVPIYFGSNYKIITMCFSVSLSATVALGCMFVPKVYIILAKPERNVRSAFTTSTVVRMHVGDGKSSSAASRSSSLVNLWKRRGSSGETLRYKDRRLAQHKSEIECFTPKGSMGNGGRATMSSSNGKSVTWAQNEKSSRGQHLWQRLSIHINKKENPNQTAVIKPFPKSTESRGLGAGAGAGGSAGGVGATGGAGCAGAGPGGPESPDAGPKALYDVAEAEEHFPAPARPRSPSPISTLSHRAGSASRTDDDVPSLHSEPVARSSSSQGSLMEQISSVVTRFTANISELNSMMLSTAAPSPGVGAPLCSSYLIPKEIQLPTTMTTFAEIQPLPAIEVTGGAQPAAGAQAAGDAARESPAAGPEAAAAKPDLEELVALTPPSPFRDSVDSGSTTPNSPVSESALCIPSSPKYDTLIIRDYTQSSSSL

A word on the Ki: it is a dissociation constant, usually derived from enzyme kinetics or from competition with a known ligand. `O=C(COC(=O)c1ccc(N2C(=O)C3CC=CCC3C2=O)cc1)c1ccc(N2CCCC2)cc1` (stereo not drawn) yielded an inhibition constant (Ki) in data set [1] of 1090 nM. In general, inhibition refers to the drop in the measured response relative to a control, in per cent. A lower inhibition goes with a response near the control. `O=C(COC(=O)c1ccc(N2C(=O)C3CC=CCC3C2=O)cc1)c1ccc2c(c1)OCO2` (stereo not drawn) showed an inhibition in data set [2] of 21%.

As to `Cc1ccc(C(=O)COC(=O)c2ccc(N3C(=O)CC(C)C3=O)cc2)cc1C` (stereo not drawn), the affinity in data set [1], expressed as Ki, was 411 nM. In other words, the sub-micromolar range. The molecule `Cc1ccc(C(=O)NNC(=O)c2ccc(N3C(=O)C4CC=CCC4C3=O)cc2)cc1C` (stereo not drawn) gave an inhibition in data set [2] of less than 35%. Same read-out and setting: as for `Cc1ccc(OCCNC(=O)c2ccc(N3C(=O)C4CC=CCC4C3=O)cc2)cc1C` (stereo not drawn), the figure is less than 35%. Still for that read-out and setting: as for `O=C(COC(=O)c1ccc(N2C(=O)C3CC=CCC3C2=O)cc1)c1ccccc1` (stereo not drawn), the figure is 18%. In the case of `Cc1ccc(C(=O)COC(=O)c2ccc(N3C(=O)C4CC=CCC4C3=O)cc2)cc1C` (stereo not drawn), in data set [1], the Ki amounted to 172 nM. For the molecule `Cc1ccc(OCCCNC(=O)c2ccc(N3C(=O)C4CC=CCC4C3=O)cc2)cc1C` (stereo not drawn), the inhibition in data set [2] was less than 35%.

Turning to `COc1ccc(C(=O)COC(=O)c2ccc(N3C(=O)C4CC=CCC4C3=O)cc2)cc1OC` (stereo not drawn), the inhibitory constant (Ki) in data set [1] turned out to be 1600 nM. In data set [2], `Cc1ccc(NCC(=O)Nc2ccc(N3C(=O)C4CC=CCC4C3=O)cc2)cc1C` (stereo not drawn) returned an inhibition of less than 35%. Molecule `Cc1ccc(C(=O)CN2C(=O)c3ccc(N4C(=O)C5CC=CCC5C4=O)cc3C2=O)cc1C` (stereo not drawn) returned an inhibition in data set [2] of less than 35%. The molecule `Cc1ccc(C(=O)COC(=O)c2ccc(N3C(=O)CCCC3=O)cc2)cc1C` had a Ki in data set [1] of 3270 nM. For `O=C(COC(=O)c1ccc(N2C(=O)C3CC=CCC3C2=O)cc1)c1ccc2c(c1)CCCC2` (stereo not drawn), affinity in data set [1] was put at a Ki of 171 nM. As for `Cc1ccc(C(=O)COC(=O)c2ccc(N3C(=O)C4CC=CCC4C3=O)cc2)cc1` (stereo not drawn), the Ki in data set [1] stood at 9480 nM.

In data set [1], `COc1ccc(C(=O)COC(=O)c2ccc(N3C(=O)C4CC=CCC4C3=O)cc2)cc1[N+](=O)[O-]` (stereo not drawn) yielded a Ki of 1680 nM. Consider `Cc1ccc(NC(=O)Nc2ccc(N3C(=O)C4CC=CCC4C3=O)cc2)cc1C` (stereo not drawn), for which, in data set [2], the inhibition was less than 35%. In turn, `O=C(COC(=O)c1ccc(N2C(=O)C3CC=CCC3C2=O)cc1)c1ccc2c(c1)OCCO2` (stereo not drawn) yielded a Ki in data set [1] of 2040 nM. `Cc1ccc(C(=O)COCc2ccc(N3C(=O)C4CC=CCC4C3=O)cc2)cc1C` (stereo not drawn) came in with an inhibition in data set [2] of less than 35%. `Cc1ccc(C(=O)COC(=O)c2ccc(N3C(=O)C4C5C=CC(C5)C4C3=O)cc2)cc1C` (stereo not drawn): the Ki in data set [1] stood at 1010 nM. The molecule `CC1=C(C)C(=O)N(c2ccc(C(=O)OCC(=O)c3ccc(C)c(C)c3)cc2)C1=O` returned a Ki in data set [1] of 6430 nM.

Take `Cc1ccc(C2CN(C(=O)c3ccc(N4C(=O)C5CC=CCC5C4=O)cc3)CCO2)cc1C` (stereo not drawn): the inhibition in data set [2] was less than 35%. The same measure, in the same setting: the value for `Cc1ccc2c(c1)C(=O)N(c1ccc(C(=O)OCC(=O)c3ccc(C)c(C)c3)cc1)C2=O` was 28%. The molecule `CC1=CCC2C(=O)N(c3ccc(C(=O)OCC(=O)c4ccc(C)c(C)c4)cc3)C(=O)C2C1` (stereo not drawn) returned a Ki in data set [1] of 216 nM. `Cc1ccc(CNC(=O)Nc2ccc(N3C(=O)C4CC=CCC4C3=O)cc2)cc1C` (stereo not drawn) yielded an inhibition in data set [2] of less than 35%.

In the case of `Cc1ccc(C(=O)COC(=O)c2ccc(N3C(=O)CC(C)CC3=O)cc2)cc1C`, affinity in data set [1] was put at a Ki of 1840 nM. For `Cc1ccc(C(=O)CN(C)C(=O)c2ccc(N3C(=O)C4CC=CCC4C3=O)cc2)cc1C` (stereo not drawn), in data set [2], the inhibition was less than 35%. On to `Cc1ccc(NC(=O)c2ccc(N3C(=O)C4CC=CCC4C3=O)cc2)cc1C` (stereo not drawn), for which, in data set [2], the inhibition was less than 35%.

The term half-life denotes the time in which the quantity being followed falls by half. High values mean slow decline, low ones rapid decline. In data set [1], `Cc1ccc(C(=O)COC(=O)c2ccc(N3C(=O)C4CCC(C)CC4C3=O)cc2)cc1C` (stereo not drawn) displayed a Ki of 113 nM. The half-life in data set [3] was 2 h. `Cc1ccc(C(=O)COC(=O)c2ccc(N3C(=O)[C@@H]4CCCC[C@H]4C3=O)cc2)cc1C` showed an inhibition constant Ki in data set [1] of 150 nM. In other words, the sub-micromolar range. Consider `CC1(C)CCC(C)(C)c2cc(C(=O)COC(=O)c3ccc(N4C(=O)C5CC=CCC5C4=O)cc3)ccc21` (stereo not drawn), for which the inhibition in data set [2] was 32%. On to `COc1ccc(C(=O)COC(=O)c2ccc(N3C(=O)C4CC=CCC4C3=O)cc2)cc1` (stereo not drawn), for which the inhibition in data set [2] was found to be 39%.

Turning to `O=C(COC(=O)c1ccc(N2C(=O)C3CC=CCC3C2=O)cc1)c1ccc2ccccc2c1` (stereo not drawn), the Ki in data set [1] amounted to 303 nM. `Cc1ccc(C(=O)COC(=O)c2ccc(N3C(=O)COCC3=O)cc2)cc1C` came in with an inhibition in data set [2] of 41%. Take `CC1=CC(=O)N(c2ccc(C(=O)OCC(=O)c3ccc(C)c(C)c3)cc2)C1=O`: the inhibitory constant (Ki) in data set [1] came to 4800 nM. Still for that read-out and setting: the value for `Cc1ccc(C(=O)COC(=O)c2ccc(N3C(=O)[C@H]4CCCC[C@H]4C3=O)cc2)cc1C` was 190 nM; that for `O=C(COC(=O)c1ccc(N2C(=O)C3CC=CCC3C2=O)cc1)c1ccc(N2CCOCC2)cc1` (stereo not drawn) was 3360 nM.

As to `O=C(COC(=O)c1ccc(N2C(=O)C3CC=CCC3C2=O)cc1)c1ccc(C2CCCCC2)cc1` (stereo not drawn), the affinity in data set [1] corresponds to a Ki of 18000 nM.

With `Cc1ccc(C(=O)N2CCCN2C(=O)c2ccc(N3C(=O)C4CC=CCC4C3=O)cc2)cc1C` (stereo not drawn), the inhibition in data set [2] is less than 35%. Same read-out and setting: the value for `Cc1ccc(C(=O)COC(=O)c2ccc(N3CCCC3=O)cc2)cc1C` was 38%. On to `Cc1ccc(C(=O)COC(=O)c2ccc(N3C(=O)C4=C(CCC4)C3=O)cc2)cc1C`, for which, in data set [2], the inhibition was determined as 10%. Consider `Cc1ccc(C(=O)CNC(=O)c2ccc(N3C(=O)C4CC=CCC4C3=O)cc2)cc1C` (stereo not drawn), for which, in data set [2], the inhibition is less than 35%. The same measure, in the same setting: as for `Cc1ccc(C(=O)COC(=O)c2ccc(N3C(=O)c4ccncc4C3=O)cc2)cc1C`, the figure is 33%; as for `Cc1ccc(NC(=O)NCc2ccc(N3C(=O)C4CC=CCC4C3=O)cc2)cc1C` (stereo not drawn), less than 35%; as for `Cc1cc2c(cc1C)C(=O)N(NC(=O)c1ccc(N3C(=O)C4CC=CCC4C3=O)cc1)C2=O` (stereo not drawn), less than 35%. Take `Cc1ccc(C(=O)COC(=O)c2ccc(N3C(=O)CCC3=O)cc2)cc1C`: the affinity in data set [1] corresponds to a Ki of 506 nM. In data set [3], this molecule had a half-life of 2 h. In the case of `Cc1ccc(C(=O)COC(=O)c2ccc(N3C(=O)C4CC(Br)C(Br)CC4C3=O)cc2)cc1C` (stereo not drawn), in data set [1], the affinity corresponds to a Ki of 98 nM. Still for that read-out and setting: the value for `O=C(COC(=O)c1ccc(N2C(=O)C3CC=CCC3C2=O)cc1)c1ccc2c(c1)CCC2` (stereo not drawn) was 401 nM; that for `Cc1ccc(C(=O)COC(=O)c2ccc(N3C(=O)C4CC=CCC4C3=O)cc2)cc1[N+](=O)[O-]` (stereo not drawn) was 3790 nM. With `Cc1ccc(CCNC(=O)c2ccc(N3C(=O)C4CC=CCC4C3=O)cc2)cc1C` (stereo not drawn), the inhibition in data set [2] was less than 35%.

For the molecule `Cc1ccc(C(=O)COC(=O)c2ccc(NC(=O)C3CC=CCC3C(=O)O)cc2)cc1C` (stereo not drawn), the inhibition in data set [2] is 34%. Same read-out and setting: the value for `Cc1ccc(CNC(=O)c2ccc(N3C(=O)C4CC=CCC4C3=O)cc2)cc1C` (stereo not drawn) was less than 35%.

The values above are taken from ChEMBL document CHEMBL1139596, “Non-competitive inhibitors of metabotropic glutamate receptor 5 (mGluR5)” (Bioorg Med Chem Lett, 2005).
